Values after ≈ are worked out from the molar mass of the structure shown. Where a SMILES comes first, the peptide text is derived from it. Bridges are numbered along the chain shown (N, C = ends). [ ]: non-standard residue; d: D form. Orn = NCCC[C@H](N)C(=O)O; Mpa = O=C(O)CCS
Key:
[1] = Clearance in rat; assay type: ADME, organism-based; settings: in vivo
In short: (§1)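 Rat pharmacokinetics, n = 4; dosed at 5 mg/kg in 5% DMSO/95% PEG400. AUC in ng·h mL⁻¹, clearance in mL min⁻¹ kg⁻¹, half-life in h.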

[2] = Oral bioavailability in rat; assay type: ADME, organism-based; settings: in vivo
[3] = Clearance in dog; assay type: ADME, organism-based, Canis lupus familiaris; settings: in vivo
In short: (§2)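 Dog pharmacokinetics, n = 3; dosed at 0.6 mg/kg in 5% DMSO/95% PEG400. AUC reported as ng·h mL⁻¹ and clearance as mL min⁻¹ kg⁻¹.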

[4] = Oral bioavailability in dog; assay type: ADME, organism-based, Canis lupus familiaris; settings: in vivo
[5] = Lipophilicity, log D by CHI method; assay type: physicochemical; settings: read-out: Log D
In short: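 Lipophilicity determined by an HPLC-based method.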

[6] = target: T1, Oxytocin receptor (Homo sapiens, UniProt P30559); experiment: Displacement of [3H]oxytocin from human OTR
T1 sequence (P30559 whole entry): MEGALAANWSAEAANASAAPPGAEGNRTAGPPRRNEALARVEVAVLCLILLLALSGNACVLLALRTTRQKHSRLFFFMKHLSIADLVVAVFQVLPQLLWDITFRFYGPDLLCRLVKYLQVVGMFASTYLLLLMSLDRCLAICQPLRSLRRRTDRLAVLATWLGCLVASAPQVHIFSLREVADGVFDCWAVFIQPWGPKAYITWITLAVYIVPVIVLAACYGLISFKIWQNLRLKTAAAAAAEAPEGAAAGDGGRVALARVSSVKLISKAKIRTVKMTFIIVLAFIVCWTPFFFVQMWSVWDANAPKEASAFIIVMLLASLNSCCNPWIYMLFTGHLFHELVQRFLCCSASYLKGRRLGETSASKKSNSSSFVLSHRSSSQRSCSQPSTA

[7] = AUC in rat; assay type: ADME, organism-based; set-up: concentration or dose not given beside the values; settings: plasma; in short: as §1
[8] = AUC in dog; assay type: ADME, organism-based, Canis lupus familiaris; set-up: concentration or dose not given beside the values; settings: plasma; in short: as §2
[9] = Solubility of the compound; assay type: physicochemical
In short: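 Aqueous solubility (mg mL⁻¹) measured by precipitation followed by HPLC.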

[10] = test system: Rattus norvegicus; experiment: Reduction in oxytocin-induced uterine contraction in iv dosed anaesthetized rat; assay type: functional, organism-based
In short: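 Anaesthetized rats; uterine contractions elicited by iv oxytocin at a standard dose of 0.3 ug/kg. Test compound then given iv in rising doses (0.1, 0.3, 1 mg/kg) and the fall in contractility recorded. Plasma IC50 taken as the plasma concentration giving 50% inhibition of the response to the standard oxytocin dose.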

[11] = target: T2, Oxytocin receptor (Rattus norvegicus, UniProt P70536); experiment: Displacement of [3H]oxytocin from rat OTR
T2 sequence (P70536 whole entry): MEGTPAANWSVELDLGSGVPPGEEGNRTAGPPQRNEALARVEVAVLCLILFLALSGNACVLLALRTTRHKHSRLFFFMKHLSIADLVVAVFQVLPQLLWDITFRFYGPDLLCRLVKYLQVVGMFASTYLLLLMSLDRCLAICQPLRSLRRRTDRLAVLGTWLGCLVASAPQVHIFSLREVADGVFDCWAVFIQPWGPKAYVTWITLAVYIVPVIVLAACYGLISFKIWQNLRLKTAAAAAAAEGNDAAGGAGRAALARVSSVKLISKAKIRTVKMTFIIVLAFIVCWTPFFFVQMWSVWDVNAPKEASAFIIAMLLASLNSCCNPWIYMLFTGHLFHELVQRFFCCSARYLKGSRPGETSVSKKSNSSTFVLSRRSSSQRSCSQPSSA

Structure (SMILES)	clearance [1] [mL/min/kg]	bioavailability [2] [%]	clearance [3] [mL/min/kg]	bioavailability [4] [%]	chromatographic logD [5]	Ki [6] [nM]	AUC [7] [ng·h/mL]	AUC [8] [ng·h/mL]	solubility [9] [µg/mL]	IC50 ([10]; Rattus norvegicus) [nM]	Ki [11] [nM]	Activity [10] [mg/kg]
CC(C)C[C@@H]1C(=O)N[C@H](C2Cc3ccccc3C2)C(=O)N1[C@@H](C(=O)NCCN1CCCCC1)c1ccc(F)cc1					2							
Cc1ccc([C@H](C(=O)NC(C)C)N2C(=O)[C@@H](C3Cc4ccccc4C3)NC(=O)[C@H]2CC(C)C)o1					3.3							
CC(C)C[C@@H]1C(=O)N[C@H](C2Cc3ccccc3C2)C(=O)N1[C@@H](C(=O)N(C)Cc1ccccn1)c1ccc(F)cc1					3.2							
CC(C)C[C@@H]1C(=O)N[C@H](C2Cc3ccccc3C2)C(=O)N1[C@@H](C(=O)N1CCOCC1)c1ccc(F)cc1F	16	41	8	7	3.2	1.26	2150	100				
CC(C)C[C@@H]1C(=O)N[C@H](C2Cc3ccccc3C2)C(=O)N1[C@@H](C(=O)O)c1ccc(F)cc1F	53	30	21	5	1.7	0.631	805	23	216 (≈ 473 µM)			
CC(C)C[C@@H]1C(=O)N[C@H](C2Cc3ccccc3C2)C(=O)N1[C@@H](C(=O)NC(C)(C)C)c1ccc(N2CCC(O)CC2)cc1	26	24	21	10	2.4	3.98						
CC(C)C[C@@H]1C(=O)N[C@H](C2Cc3ccccc3C2)C(=O)N1[C@@H](C(=O)N1CCN(C)CC1)c1ccc(F)cc1					2.7							
CC(C)C[C@@H]1C(=O)N[C@H](C2Cc3ccccc3C2)C(=O)N1[C@@H](C(=O)NC(C)(C)C)c1ccc2c(c1)CCO2	39	27	14	9	3.4	3.98						
CNC(=O)[C@@H](c1ccc(F)cc1F)N1C(=O)[C@@H](C2Cc3ccccc3C2)NC(=O)[C@H]1CC(C)C	32	98	13	11	2.9	0.398	3690	82	89 (≈ 190 µM)			

Further lines, with some results ahead:

clearance [1] [mL/min/kg]	bioavailability [2] [%]	clearance [3] [mL/min/kg]	bioavailability [4] [%]	chromatographic logD [5]	Ki [6] [nM]	AUC [7] [ng·h/mL]	AUC [8] [ng·h/mL]	solubility [9] [µg/mL]	IC50 ([10]; Rattus norvegicus) [nM]	Ki [11] [nM]	Structure (SMILES)	Activity [10] [mg/kg]
48	2	15	50								CC(C)C[C@@H]1C(=O)N[C@H](C2Cc3ccccc3C2)C(=O)N1[C@@H](C(=O)NC(C)C)c1ccc(N(C)C)cc1	
					12.6	567					CC(C)C[C@@H]1C(=O)N[C@H](C2Cc3ccccc3C2)C(=O)N1[C@@H](CO)c1ccc(F)cc1F	
19	55	6	14	2.8	0.126	2350	200	159 (≈ 310 µM)			CC(C)C[C@@H]1C(=O)N[C@H](C2Cc3ccccc3C2)C(=O)N1[C@@H](C(=O)N(C)CCO)c1ccc(F)cc1F	
34	48	23	14	3.3	3.98						CC(C)C[C@@H]1C(=O)N[C@H](C2Cc3ccccc3C2)C(=O)N1[C@@H](C(=O)NC(C)(C)C)c1ccc2c(c1)OCO2	
				3.3							CC(C)C[C@@H]1C(=O)N[C@H](C2Cc3ccccc3C2)C(=O)N1[C@@H](C(=O)NCC(F)(F)F)c1ccc(F)cc1	
				2.3							CC(C)C[C@@H]1C(=O)N[C@H](C2Cc3ccccc3C2)C(=O)N1[C@@H](C(=O)NCCO)c1ccc(F)cc1	
				3.4							COc1ccc([C@H](C(=O)NC(C)(C)C)N2C(=O)[C@@H](C3Cc4ccccc4C3)NC(=O)[C@H]2CC(C)C)cc1F	
19	12			2.8	0.631	540		187 (≈ 366 µM)			CC(C)C[C@@H]1C(=O)N[C@H](C2Cc3ccccc3C2)C(=O)N1[C@@H](C(=O)N1CC(O)C1)c1ccc(F)cc1F	
				3.4							CCNS(=O)(=O)c1ccc(-c2ccc([C@H](C(=O)NC(C)(C)C)N3C(=O)[C@@H](C4Cc5ccccc5C4)NC(=O)[C@H]3CC(C)C)cc2)cc1	
22	17	4	37	3.3	0.631	660	710	1 (≈ 2.02 µM)			CC(C)C[C@@H]1C(=O)N[C@H](C2Cc3ccccc3C2)C(=O)N1[C@@H](C(=O)N1CCC1)c1ccc(F)cc1F	
24	31	6	61	3	1.58						CC[C@@H](C)[C@@H]1C(=O)N[C@H](C2Cc3ccccc3C2)C(=O)N1[C@@H](C(=O)NC(C)C)c1ccc(N2CCOCC2)cc1	
33	22			2.5	0.501	560		1 (≈ 2.2 µM)			CC(C)C[C@@H]1C(=O)N[C@H](C2Cc3ccccc3C2)C(=O)N1[C@@H](C(N)=O)c1ccc(F)cc1F	
					39.8				186	39.8	CCOc1ccc(C[C@H]2NC(=O)CCSSC[C@@H](C(=O)N3CCC[C@H]3C(=O)N[C@@H](CCCN)C(=O)NCC(N)=O)NC(=O)[C@H](CC(N)=O)NC(=O)[C@H]([C@@H](C)O)NC(=O)[C@H]([C@@H](C)CC)NC2=O)cc1 [ATOSIBAN] ([Mpa][dY](Et)ITNCP[Orn]G-NH2; disulfide 1-6)	0.63

Source: ChEMBL document CHEMBL1138900, “2,5-diketopiperazines as potent, selective, and orally bioavailable oxytocin antagonists. 3. Synthesis, pharmacokinetics, and in vivo potency” (J Med Chem, 2006)
